The text below walks through data of ChEMBL document CHEMBL4376888, “Discovery of Potent, Selective, and Direct Acid Sphingomyelinase Inhibitors with Antidepressant Activity” (J Med Chem, 2020).

Activity calls are given as the source filed them. No cut-off for these calls is given here. Some results are limits rather than exact numbers.

In data set [1] the target is T1, Sphingomyelin phosphodiesterase (Homo sapiens, UniProt P17405).
T1 sequence (P17405 whole entry): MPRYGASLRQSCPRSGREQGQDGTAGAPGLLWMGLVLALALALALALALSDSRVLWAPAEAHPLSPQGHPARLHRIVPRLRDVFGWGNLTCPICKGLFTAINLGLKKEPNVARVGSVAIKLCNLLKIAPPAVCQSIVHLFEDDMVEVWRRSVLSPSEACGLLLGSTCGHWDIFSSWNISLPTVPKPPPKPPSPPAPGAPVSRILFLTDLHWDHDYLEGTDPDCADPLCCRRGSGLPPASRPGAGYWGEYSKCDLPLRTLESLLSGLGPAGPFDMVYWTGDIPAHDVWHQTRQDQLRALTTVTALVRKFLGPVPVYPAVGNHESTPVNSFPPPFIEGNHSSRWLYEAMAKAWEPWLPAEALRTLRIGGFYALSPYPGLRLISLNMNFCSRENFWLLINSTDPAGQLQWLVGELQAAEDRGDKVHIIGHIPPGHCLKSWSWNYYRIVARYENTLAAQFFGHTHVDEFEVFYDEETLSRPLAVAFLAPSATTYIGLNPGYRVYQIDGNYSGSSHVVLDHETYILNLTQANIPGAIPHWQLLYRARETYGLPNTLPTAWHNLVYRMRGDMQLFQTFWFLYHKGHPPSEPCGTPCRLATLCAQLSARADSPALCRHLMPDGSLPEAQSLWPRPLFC
Description: Inhibition of human Huh7 cell derived acid sphingomyelinase using NBD-sphingomyelin as substrate after 30 mins by fluorescence based assay. In short, it runs like this:
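Cultured cells were lysed in 25 mM Tris-HCl pH 7.4, 5 mM EDTA, sonicated and cleared at 300 g. 400 μg protein incubated with NBD-sphingomyelin in 100 mM sodium acetate pH 4.7, 1% Triton X-100, 40 mM CaCl2, 100 μM ZnCl2. Inhibitors added in DMSO, 37 °C, 30 min. Stopped with chloroform/methanol 2:1; NBD-ceramide fluorescence after TLC.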

For data set [2], the target named is T1, Sphingomyelin phosphodiesterase. Kind of data set: Inhibition of recombinant human acid sphingomyelinase (His62 to Pro628 residues) using NBD-sphingomyelin as substrate after 30 mins by fluorescence based assay. In a few lines: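 Buffer 100 mM sodium acetate pH 4.7, 1% Triton X-100, 40 mM CaCl2, 100 μM ZnCl2. Inhibitors in DMSO at various concentrations, 37 °C, 30 min. NBD-ceramide fluorescence after chloroform/methanol extraction and TLC.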

For data set [3], the target named is T2, Sphingomyelin phosphodiesterase 2 (Homo sapiens) (UniProt O60906).
T2 sequence (whole entry): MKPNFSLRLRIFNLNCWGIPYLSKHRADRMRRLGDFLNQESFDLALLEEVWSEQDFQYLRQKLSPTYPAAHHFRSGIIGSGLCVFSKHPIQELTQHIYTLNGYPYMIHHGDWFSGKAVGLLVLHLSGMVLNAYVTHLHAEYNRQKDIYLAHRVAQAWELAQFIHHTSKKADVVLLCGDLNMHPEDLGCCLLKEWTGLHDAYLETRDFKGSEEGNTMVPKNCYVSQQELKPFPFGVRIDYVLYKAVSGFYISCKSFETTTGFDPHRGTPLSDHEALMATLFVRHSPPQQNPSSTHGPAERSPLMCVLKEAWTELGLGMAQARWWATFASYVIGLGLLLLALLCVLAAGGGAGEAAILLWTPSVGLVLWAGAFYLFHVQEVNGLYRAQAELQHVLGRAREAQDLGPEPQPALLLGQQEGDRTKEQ
Description: Inhibition of neutral sphingomyelinase (unknown origin) at 100 uM using NBD-sphingomyelin as substrate after 30 mins by fluorescence based assay. In a few lines: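 Neutral sphingomyelinase assay run as the ASM cell-extract assay (NBD-sphingomyelin, 37 °C, 30 min, chloroform/methanol extraction, TLC, NBD-ceramide fluorescence). Buffer was 200 mM Tris-HCl pH 7.4 with 10 mM MgCl2 and 10 mM dithiothreitol. Tested at 100 μM.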

The nature of data set [4]: Solubility of the compound in physiological saline. It counts as physicochemical. The conditions noted are these: buffer.
The target in data set [5] is T1, Sphingomyelin phosphodiesterase. Kind of data set: Inhibition of acid sphingomyelinase (unknown origin).
In another data set the test system is NIH3T3. Kind of data set: Cytotoxicity against mouse NIH/3T3 cells assessed as reduction in cell viability after 24 hrs by MTT assay. It counts as cell-based. The conditions noted are these: mouse, nih3t3, 24 h. In a few lines:
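NIH3T3 cells in DMEM with 10 % FBS at 37 °C, 5 % CO₂, grown overnight, then inhibitor added for 24 h; viability read by MTT.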
(In general: Tetrazolium assays rely on reduction of a dye to a coloured formazan, in cell work by metabolically active cells.)

The subject of data set [6] is Rattus norvegicus. Description: Antidepressant activity in Sprague-Dawley rat model of reserpine-induced depression assessed as reduction in total time spent in center at 12 mg/kg, ip administered twice daily for 2 weeks measured for 5 mins by open field test. The class given is functional, organism-based. In a few lines: (§1)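 Female SD rats (6-8 weeks, 200 g) given reserpine 4 mg/Kg ip daily to induce depression; test agent in 5 % DMSO, 2 % Tween 80, 5 % glucose, ip twice a day for two weeks. Each rat placed in the central square of a 100 cm × 100 cm box (25 squares, walls ~42 cm); centre time, grid crossings, rearing and grooming recorded over 5 min, 7:30–12:00; n = 8.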

Data set [7] has as its system Rattus norvegicus. Description: Antidepressant activity in Sprague-Dawley rat model of reserpine-induced depression assessed as increase in time passing the grid at 12 mg/kg, ip administered twice daily for 2 weeks measured for 5 mins by open field test. The class given is functional, organism-based. In short, it runs like this: as §1
For data set [8], the system named is Rattus norvegicus. Kind of data set: Antidepressant activity in Sprague-Dawley rat model of reserpine-induced depression assessed as increase in frequency of upright at 12 mg/kg, ip administered twice daily for 2 weeks measured for 5 mins by open field test. It counts as functional, organism-based. In a few lines:
as §1

Data set [9] relates to Rattus norvegicus. Description: Antidepressant activity in Sprague-Dawley rat model of reserpine-induced depression assessed as increase in grooming frequency at 12 mg/kg, ip administered twice daily for 2 weeks measured for 5 mins by open field test. The class given is functional, organism-based. In a few lines: as §1
For data set [10], the system named is Rattus norvegicus. Kind of data set: Reversal of reserpine-induced inhibition of neurogenesis in Sprague-Dawley rat hippocampus at 12 mg/kg, ip administered twice daily for 2 weeks by EDU-incorporation assay. It counts as functional, organism-based. In short, it runs like this: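 Reserpine-depressed female SD rats (4 mg/Kg ip daily; drug ip twice daily for two weeks) injected with EdU 8 mg/kg twice in 1 day, killed 96 h later. Frozen brain sections washed with glycine and PBS, Click-iT stained 30 min, Hoechst 33342 30 min; hippocampal proliferation scored by fluorescence microscopy; n = 5.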

By IC50 is commonly meant the concentration that gives 50% inhibition. On to `COc1ccc(C(=O)NO)cc1OCc1ccc(-c2noc(-c3ccc(Br)cc3)n2)cc1`, for which the IC50 in data set [1] was > 100 µM.

On to `O=C(NO)c1cccc(OCc2ccc(-c3noc(Cc4ccccc4)n3)cc2)c1`, for which the IC50 in data set [1] is 7.83 µM; in data set [2] it was 4.93 µM.

`COc1ccc(C(=O)NO)cc1OCc1noc(-c2cccc(Cl)c2)n1` displayed an IC50 in data set [1] of 9.22 µM. The inhibition entry in data set [3] is “inactive”.

On to `COc1ccc(C(=O)NO)cc1OCc1ccc(-c2cccnc2)cc1`, for which the IC50 in data set [1] is 4.97 µM; in data set [2], 3.83 µM. The inhibition entry in data set [3] is “inactive”.

Turning to `COc1ccc(C(=O)NO)cc1OCc1ccc(-c2ccccc2)cc1`, the inhibition result in [3] is “inactive”. Also, the solubility entry in data set [4] is reported as “Insoluble”.

In the case of `O=C(NO)c1cccc(OCc2ccc(-c3noc(CCc4ccccc4)n3)cc2)c1`, the half-maximal inhibitory concentration (IC50) in data set [1] was found to be 1.73 µM; in data set [2], 4.25 µM. The inhibition entry in [3] was “inactive”.

The molecule `CCc1nc(-c2ccc(COc3cccc(C(=O)NO)c3)cc2)no1` had a concentration for half-maximal inhibition (IC50) in data set [1] of 34.7 µM.

Regarding `COc1c(O)cc2oc3cc(O)c(CC=C(C)C)c(O)c3c(=O)c2c1CC=C(C)C` [MANGOSTIN], in data set [1], the 50% inhibitory concentration (IC50) turned out to be 14.1 µM.

Take `O=C(NO)c1cccc(OCc2ccc(-c3ccc(Cl)cc3)cc2)c1`: the figures for the IC50 in data set [1] and in data set [2] were 8.96 µM and 0.36 µM, respectively. Besides, the solubility result in [4] is “Insoluble”.

On to `O=C(NO)c1cccc(OCc2ccc(-c3noc(-c4ccccc4)n3)cc2)c1`, for which, in data set [1], the IC50 is > 100 µM.

In turn, `COc1ccc(-c2nc(COc3cc(C(=O)NO)ccc3OC)no2)cc1OC` returned an IC50 in data set [1] of 13.8 µM.

As to `COc1ccc(C(=O)NO)cc1OCc1ccc(-c2ccc(Cl)cc2)cc1`, the figures for the half-inhibitory concentration (IC50) in data set [1] and in data set [2] were 0.34 µM and 8.07 µM, respectively. Besides, the inhibition entry in [3] was “inactive”. For the same molecule, the solubility entry in data set [4] is “Insoluble”.

`CCCCCCCC(N)(P(=O)(O)O)P(=O)(O)O`: in data set [5], the half-maximal inhibitory concentration (IC50) turned out to be 0.02 µM.

As for `O=C(NO)c1cccc(OCc2ccc(-c3ccccc3)cc2)c1`, in [1], the IC50 is 19.6 µM. Moreover, the inhibition entry in data set [3] was “inactive”. Also, the solubility entry in data set [4] is on record as “Insoluble”.

With `O=C(NO)c1cccc(OCc2ccc(-c3noc(-c4cccc(F)c4)n3)cc2)c1`, the concentration for half-maximal inhibition (IC50) in data set [1] is > 100 µM.

As for `CN(C)CCC=C1c2ccccc2CCc2ccccc21` [AMITRIPTYLINE], in the data set on NIH3T3, the Activity result is recorded as “Non-Toxic”. Also, the outcome in the data set on Rattus norvegicus [6], in the data set with Rattus norvegicus [7], in the data set with Rattus norvegicus [8], in the data set with Rattus norvegicus [9] and in the data set with Rattus norvegicus [10] was Active.

A word on the Ki: it is a dissociation constant, usually derived from enzyme kinetics or from competition with a known ligand. A higher Ki goes with weaker binding. As to `CCCCCCCCCCCCC/C=C/[C@H](O)[C@@H](COP(=O)([O-])OCC[N+](C)(C)C)NC(=S)NC(C)(C)C`, the inhibition constant Ki in [5] came to 70 µM.

For `O=C(NO)c1cc(OCc2ccc(-c3ccccc3)cc2)no1`, the IC50 came to 0.88 µM in [1] and 4.09 µM in [2]. In data set [3], the inhibition entry is “inactive”.

Take `CCCCCCc1ccc(COc2cc(C(=O)NO)ccc2OC)cc1`: the inhibition entry in [3] was “inactive”. In data set [4], the solubility entry is listed as “Insoluble”.

As for `CCOc1ccc2oc(-c3cc(Br)cc4c3OCOC4)c(N)c(=O)c2c1`, the IC50 in data set [5] turned out to be 3.1 µM.

In the case of `O=C(NO)c1cccc(OCc2ccc(-c3noc(-c4ccc(Br)cc4)n3)cc2)c1`, the IC50 in data set [1] is > 100 µM.

Turning to `O=C(NO)c1cccc(OCc2ccc(-c3cccnc3)cc2)c1`, 52.3 µM corresponded to half-maximal inhibition in [1] (IC50).

`CCCCCCc1ccc(COc2cccc(C(=O)NO)c2)cc1`: the inhibition result in data set [3] was “inactive”. Also, the solubility result in data set [4] is reported as “Insoluble”.

Take `CCCCCCCCCCOc1cc(C(=O)NO)ccc1OC`: the concentration for half-maximal inhibition (IC50) in [2] came to 0.89 µM.

The molecule `COc1ccc(C(=O)NO)cc1OCc1noc(-c2ccc(Cl)cc2)n1` displayed an IC50 in data set [1] of 21.6 µM. For the same molecule, in data set [3], the inhibition result was “inactive”.

`CCCCCCCCCCOc1cc(C(=O)NO)on1`: the IC50 in data set [1] is 0.36 µM; in [2], 2.2 µM. The inhibition entry in data set [3] is “inactive”.
